In ChEMBL document CHEMBL1136923, “Highly potent, orally available anti-inflammatory broad-spectrum chemokine inhibitors” (J Med Chem, 2009):

Tests used:
[1] = system: Mus musculus; experiment: Antiinflammatory activity in mouse assessed as inhibition of LPS-induced TNFalpha upregulation at 0.25 mg, sc measured 2 hrs after LPS challenge; format: functional
Procedure, shortened: (§1)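 Murine sublethal endotoxemia: LPS given intraperitoneally, with serum TNF-α measured 2 h after the LPS injection as the end point. Compound was given subcutaneously or orally. Vehicle was 0.6% DMSO and 1% carboxymethylcellulose (final concentrations) in sterile water. Effect is reported as % relative to control.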

[2] = target: C-X-C chemokine receptor type 4 (Homo sapiens) (UniProt P61073); experiment: Antagonist activity at CXCR4 in human THP1 cells assessed as inhibition of CXCL12-induced chemotaxis at 0.1 nM after 2 hrs by microtiter format trans-well migration assay; format: functional, cell-based; details: THP-1
Chain of C-X-C chemokine receptor type 4 (Homo sapiens) (P61073 whole entry): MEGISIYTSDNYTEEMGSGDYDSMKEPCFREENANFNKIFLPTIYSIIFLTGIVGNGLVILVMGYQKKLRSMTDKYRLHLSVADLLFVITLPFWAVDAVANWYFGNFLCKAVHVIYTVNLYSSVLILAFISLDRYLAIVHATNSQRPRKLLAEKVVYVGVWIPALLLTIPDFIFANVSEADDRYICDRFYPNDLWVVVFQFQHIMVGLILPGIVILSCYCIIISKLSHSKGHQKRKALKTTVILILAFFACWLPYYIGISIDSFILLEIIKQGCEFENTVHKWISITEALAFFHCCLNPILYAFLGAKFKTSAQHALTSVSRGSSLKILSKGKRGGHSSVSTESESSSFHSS
Procedure, shortened: (§2)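 Microtiter trans-well migration assay in Gey's balanced salt solution with 1 mg/mL endotoxin-free BSA, no fetal calf serum. Migration ran 2 h at 37 °C. Compounds dissolved in DMSO and added to both top and bottom compartments, final DMSO 1%.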

[3] = system: Mus musculus; experiment: Antiinflammatory activity in mouse assessed as inhibition of LPS-induced TNFalpha upregulation at 0.0025 mg, po measured 2 hrs after LPS challenge; format: functional; procedure, shortened: as §1
[4] = target: T1, C-C chemokine receptor type 1 (Homo sapiens) (UniProt P32246); experiment: Antagonist activity at CCR1 in human THP1 cells assessed as inhibition of CCL3-induced chemotaxis at 10 nM after 2 hrs by microtiter format trans-well migration assay; format: functional, cell-based; details: THP-1; procedure, shortened: as §2
T1 sequence (whole entry): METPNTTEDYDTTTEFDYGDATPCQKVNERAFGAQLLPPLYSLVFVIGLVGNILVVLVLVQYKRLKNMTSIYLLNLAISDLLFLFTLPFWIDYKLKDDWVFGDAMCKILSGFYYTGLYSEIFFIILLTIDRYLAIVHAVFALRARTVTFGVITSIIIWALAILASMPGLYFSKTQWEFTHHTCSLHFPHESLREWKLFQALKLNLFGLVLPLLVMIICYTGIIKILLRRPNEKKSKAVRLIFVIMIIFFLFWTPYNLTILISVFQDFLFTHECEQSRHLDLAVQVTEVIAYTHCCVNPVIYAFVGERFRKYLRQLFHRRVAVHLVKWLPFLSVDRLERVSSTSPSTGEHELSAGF

[5] = Antagonist activity at Interleukin-8 receptor in human PMNC assessed as inhibition of CXCL8-induced chemotaxis at 1000 nM after 2 hrs by microtiter format trans-well migration assay; format: functional; procedure, shortened: as §2
[6] = system: THP-1; experiment: Endogenous chemoattractant activity at human THP1 cells assessed as cell migration at 1000 uM after 2 hrs by microtiter format trans-well migration assay; format: functional
[7] = target: C-C chemokine receptor type 2 (Homo sapiens) (UniProt P41597); experiment: Antagonist activity at CCR2 in human THP1 cells assessed as inhibition of CCL2-induced chemotaxis at 10 nM after 2 hrs by microtiter format trans-well migration assay; format: functional, cell-based; details: THP-1; procedure, shortened: as §2
Chain of C-C chemokine receptor type 2 (Homo sapiens) (P41597 whole entry, looked up): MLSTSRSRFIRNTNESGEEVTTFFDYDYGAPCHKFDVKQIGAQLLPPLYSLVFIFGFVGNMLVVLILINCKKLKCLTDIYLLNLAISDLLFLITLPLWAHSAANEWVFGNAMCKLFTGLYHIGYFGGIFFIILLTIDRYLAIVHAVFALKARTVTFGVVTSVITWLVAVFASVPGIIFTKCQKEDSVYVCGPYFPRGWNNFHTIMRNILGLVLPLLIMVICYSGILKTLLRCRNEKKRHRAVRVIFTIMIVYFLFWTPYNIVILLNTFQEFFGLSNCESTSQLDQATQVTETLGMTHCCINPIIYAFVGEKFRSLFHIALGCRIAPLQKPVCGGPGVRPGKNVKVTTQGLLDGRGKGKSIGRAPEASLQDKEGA

[8] = target: T1, C-C chemokine receptor type 1 (Homo sapiens); experiment: Antagonist activity at CCR1 in human THP1 cells assessed as inhibition of CCL3-induced chemotaxis at 0.1 nM after 2 hrs by microtiter format trans-well migration assay; format: functional, cell-based; details: THP-1; procedure, shortened: as §2
[9] = target: C-X-C chemokine receptor type 4 (Homo sapiens) (UniProt P61073); experiment: Antagonist activity at CXCR4 in human THP1 cells assessed as inhibition of CXCL12-induced chemotaxis at 0.01 nM after 2 hrs by microtiter format trans-well migration assay; format: functional, cell-based; details: THP-1; procedure, shortened: as §2
[10] = AUC (0 to t) in Sprague-Dawley rat at 3 mg/kg, po administered as single dose; format: ADME, organism-based; design: dose 3 mg/kg, route oral; details: plasma
Procedure, shortened: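 Male Sprague-Dawley rats, three per compound per route, single dose. IV vehicle 5% DMSO in 0.9% saline; oral gavage vehicle 1% carboxymethylcellulose in 0.9% saline; fed ad libitum. Plasma taken 5–480 min post-dose, extracted with 0.1% formic acid in acetonitrile, quantified by LC/MS/MS (positive mode). AUC(0–t) by linear/log trapezoidal rule; IV curve back-extrapolated assuming initial volume 0.26 L/kg.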

[11] = system: THP-1; experiment: Endogenous chemoattractant activity at human THP1 cells assessed as cell migration at 1 uM after 2 hrs by microtiter format trans-well migration assay; format: functional
[12] = system: Mus musculus; experiment: Antiinflammatory activity in mouse assessed as inhibition of LPS-induced TNFalpha upregulation at 0.000225 mg, sc measured 2 hrs after LPS challenge; format: functional
Procedure, shortened: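 Murine sublethal endotoxemia: LPS given intraperitoneally, serum TNF-α measured 2 h after LPS injection. Compound vehicle 0.6% DMSO plus 1% carboxymethylcellulose (final concentrations) in sterile water.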

[13] = target: C-X-C chemokine receptor type 4 (Homo sapiens) (UniProt P61073); experiment: Antagonist activity at CXCR4 in human THP1 cells assessed as inhibition of CXCL12-induced chemotaxis after 2 hrs by microtiter format trans-well migration assay; format: functional, cell-based; details: THP-1; procedure, shortened: as §2
[14] = system: Mus musculus; experiment: Antiinflammatory activity in mouse assessed as inhibition of LPS-induced TNFalpha upregulation at 0.0075 ug, sc measured 2 hrs after LPS challenge; format: functional; procedure, shortened: as §1
[15] = Clearance in Sprague-Dawley rat at 1 mg/kg, iv administered as single dose; format: ADME, organism-based; design: dose 1 mg/kg, route intravenous; details: in vivo
Procedure, shortened: (§3)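 Male Sprague-Dawley rats, three per compound, receive a single intravenous dose in 5% DMSO in 0.9% saline. Food and water are given ad libitum. Plasma is taken at 5, 15, 30, 60, 120, 180, 240 and 480 min. Drug is measured by LC/MS/MS after extraction with 0.1% formic acid in acetonitrile. The curve is back-extrapolated to time zero assuming an initial volume of 0.26 L/kg.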

[16] = target: C-C chemokine receptor type 5 (Homo sapiens) (UniProt P51681); experiment: Antagonist activity at CCR5 in human THP1 cells assessed as inhibition of CCL5-induced chemotaxis after 2 hrs by microtiter format trans-well migration assay; format: functional, cell-based; details: THP-1; procedure, shortened: as §2
Chain of C-C chemokine receptor type 5 (Homo sapiens) (P51681 whole entry, looked up): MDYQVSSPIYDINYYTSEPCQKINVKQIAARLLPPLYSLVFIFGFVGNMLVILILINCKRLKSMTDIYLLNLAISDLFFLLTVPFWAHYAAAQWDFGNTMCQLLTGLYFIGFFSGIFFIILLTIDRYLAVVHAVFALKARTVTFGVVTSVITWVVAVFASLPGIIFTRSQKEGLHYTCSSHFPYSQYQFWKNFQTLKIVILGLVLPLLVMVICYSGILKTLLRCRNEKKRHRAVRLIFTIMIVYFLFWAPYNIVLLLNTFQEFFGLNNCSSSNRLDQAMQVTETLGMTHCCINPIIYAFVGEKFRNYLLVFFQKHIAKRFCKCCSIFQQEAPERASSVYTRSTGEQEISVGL

[17] = system: Mus musculus; experiment: Antiinflammatory activity in mouse assessed as inhibition of LPS-induced TNFalpha upregulation at 0.0025 ug, sc measured 2 hrs after LPS challenge; format: functional; procedure, shortened: as §1
[18] = Antagonist activity at Interleukin-8 receptor in human PMNC assessed as inhibition of CXCL8-induced chemotaxis at 0.01 nM after 2 hrs by microtiter format trans-well migration assay; format: functional; procedure, shortened: as §2
[19] = system: THP-1; experiment: Endogenous chemoattractant activity at human THP1 cells assessed as cell migration at 1 nM after 2 hrs by microtiter format trans-well migration assay; format: functional
[20] = target: C-X-C chemokine receptor type 4 (Homo sapiens) (UniProt P61073); experiment: Antagonist activity at CXCR4 in human THP1 cells assessed as inhibition of CXCL12-induced chemotaxis at 1 nM after 2 hrs by microtiter format trans-well migration assay; format: functional, cell-based; details: THP-1; procedure, shortened: as §2
[21] = target: C-X-C chemokine receptor type 4 (Homo sapiens) (UniProt P61073); experiment: Antagonist activity at CXCR4 in human THP1 cells assessed as inhibition of CXCL12-induced chemotaxis at 10 nM after 2 hrs by microtiter format trans-well migration assay; format: functional, cell-based; details: THP-1; procedure, shortened: as §2
[22] = Volume of distribution at steady state in Sprague-Dawley rat at 1 mg/kg, iv administered as single dose; format: ADME, organism-based; design: dose 1 mg/kg, route intravenous; details: in vivo, read-out: Vdss; procedure, shortened: as §3
[23] = Half life in Sprague-Dawley rat at 1 mg/kg, iv administered as single dose; format: ADME, organism-based; design: dose 1 mg/kg, route intravenous; details: in vivo; procedure, shortened: as §3

CCCCCCCCCCC(C)(C)C(=O)N[C@H]1CCCCNC1=O
inhibition (INH) [1]: 79%
inhibition [2]: 13%
inhibition (INH) [3]: 0%
inhibition [4]: 98%
inhibition at 1 µM [5]: 122%
Activity [6]: 1602%
inhibition [7]: 96%
inhibition [8]: 43%
inhibition [9]: 15.5%
AUC(0-t) [10]: 183 ng·h/mL
Activity [11]: 4626%
inhibition (INH) [12]: 68%
ED50 [13]: 1 nM
inhibition (INH) [14]: 54%
clearance [15]: 40 mL/min/kg
ED50 [16]: 0.9 nM
inhibition (INH) [17]: 29%
inhibition at 10 pM [18]: -12%
Activity [19]: 4335%
inhibition [20]: 99%
inhibition [21]: 107%
Vd [22]: 2 L/kg
half-life [23]: 46 min
